In ChEMBL document CHEMBL1649062, “Integration of lead optimization with crystallography for a membrane-bound ion channel target: discovery of a new class of AMPA receptor positive allosteric modulators” (J Med Chem, 2011):
Calls of active or inactive are those of the source.

How the values were obtained:
[1] = biological target: Glutamate receptor 2 (Rattus norvegicus) (UniProt P19491); assay: Allosteric modulation of GluA2 receptor flip isoform in rat hippocampal neuron at 10 uM by whole cell patch-clamp electrophysiology; assay type: tissue-based; conditions: Hippocampus
Procedure, shortened: (§1)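 Rat cultured hippocampal neurons; 30 μM AMPA applied for 2 s, with compound co-applied at 10 nM or 10 μM. Read-out is the increase in charge transfer, taken as the area under the current curve.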

Rattus norvegicus [2] = assay: Cognitive enhancing effect in Wistar rat assessed as reversal of scopolamine-induced amnesic deficit at 10 to 30 mg/kg, ip by passive avoidance test
[3] = Half life in Gottingen minipig at 0.5 mg/kg, iv; assay type: ADME, organism-based, Sus scrofa; parameters: dose 0.5 mg/kg, route intravenous; conditions: pig, in vivo
Procedure, shortened: (§2)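 Male animals, n = 3 per species, given single iv and oral doses. Values are mean and range. Blood clearance is also expressed as % of liver blood flow, taken as (mL/min)/kg: rat 85, dog 31, minipig 30, cynomolgus monkey 44.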

[4] = Tmax in Gottingen minipig at 1 mg/kg, po; assay type: ADME, organism-based, Sus scrofa; parameters: dose 1 mg/kg, route oral; conditions: pig, in vivo
Procedure, shortened: (§3)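 Male animals, n = 3 per species, given single iv and oral doses: Sprague-Dawley rat 2.5 iv / 3 po mg/kg; beagle dog 0.25 / 0.5; Göttingen minipig 0.5 / 1; cynomolgus monkey 0.25 / 1. Blood sampled; Vss from iv; bioavailability and Vss as mean [range]; Tmax as median [range].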

[5] = biological target: Glutamate receptor 2 (Rattus norvegicus) (UniProt P19491); assay: Allosteric modulation of GluA2 receptor flip isoform in rat hippocampal neuron at 10 nM by whole cell patch-clamp electrophysiology; conditions: Hippocampus; procedure, shortened: as §1
[6] = Half life in Sprague-Dawley rat at 2.5 mg/kg, iv; assay type: ADME, organism-based; parameters: dose 2.5 mg/kg, route intravenous; conditions: in vivo; procedure, shortened: as §2
Glutamate receptor 2 [7] = biological target: T1, Glutamate receptor 2 (Homo sapiens, UniProt P42262); assay: Allosteric modulation of human recombinant GluA2 receptor flip isoform expressed in HEK293 cells at 100 nM by whole cell patch-clamp electrophysiology; assay type: cell-based
Procedure, shortened: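 Perforated-patch (amphotericin B) voltage clamp of HEK293 cells stably expressing human GluA2 flip (unedited) homotetramers, held at -60 mV. Extracellular solution in mM: 140 NaCl, 2 KCl, 1 MgCl2, 2 CaCl2, 12 HEPES, 10 D-glucose, pH 7.35. Currents evoked by 1 mM glutamate; compound at 100 nM or 10 μM. Read-out is percent increase in charge transfer (area under curve).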

[8] = Tmax in Swiss Beagle dog at 0.5 mg/kg, po; assay type: ADME, organism-based, Canis lupus familiaris; parameters: dose 0.5 mg/kg, route oral; conditions: in vivo; procedure, shortened: as §3
[9] = Cmax in Sprague-Dawley rat at 3 mg/kg, po; assay type: ADME, organism-based; parameters: dose 3 mg/kg, route oral; conditions: in vivo
Rattus norvegicus [10] = assay: Cognitive enhancing effect in Lister Hooded rat assessed as reversal of 24 hrs delay-induced cognitive deficit at 1 mg/kg, ip by novel object recognition test
Brain [11] = assay: Drug level in Lister Hooded rat assessed per gram of tissue at 30 mg/kg, ip; assay type: ADME, organism-based; parameters: dose 30 mg/kg, route intraperitoneal; conditions: in vivo
Procedure, shortened: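 Male Lister Hooded rats pretreated 30 min before the maximal electroshock threshold test with compound or saline vehicle; picrotoxin served as positive control. Corneal current applied, CC50 about 60-70 mA, 0.1 ms. Brain levels measured in satellite rats sampled immediately after testing.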

[12] = Volume of distribution at steady state in Swiss Beagle dog at 0.25 mg/kg, iv and 0.5 mg/kg, po; assay type: ADME, organism-based, Canis lupus familiaris; conditions: in vivo, read-out: Vdss; procedure, shortened: as §3
Brain [13] = assay: Drug level in Lister Hooded rat assessed per gram of tissue at 1 mg/kg, ip; assay type: ADME, organism-based; parameters: dose 1 mg/kg, route intraperitoneal; conditions: in vivo
Procedure, shortened: (§4)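 Male Lister Hooded rats (n = 9-12/group) tested for reversal of a 24 h delay-induced deficit in novel object recognition. Significant doses flagged. Brain concentrations measured in the study animals at the end of the test.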

[14] = Cmax in cynomolgus monkey at 1 mg/kg, po; assay type: ADME, organism-based, Macaca fascicularis; parameters: dose 1 mg/kg, route oral; conditions: in vivo
Glutamate receptor 2 [15] = biological target: T1, Glutamate receptor 2; assay: Allosteric modulation of human recombinant GluA2 receptor flip isoform expressed in HEK293 cells assessed as potentiation of glutamate-induced calcium influx by Fluo-4/FLIPR method; assay type: cell-based
Procedure, shortened: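 Stable GluA2 flip (unedited) cell line grown in DMEM/F12 with 10% FBS and seeded to confluence 2-3 days before use. Cells washed in HEPES buffer (pH 7.3) and loaded with 2 μM Fluo-4 AM for 60 min at room temperature. On FLIPR, compound was added 5 min before 100 μM glutamate. pEC50 and asymptotic maximum are relative to the maximal response to cyclothiazide, n ≥ 3.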

[16] = Clearance in rat at 3 mg/kg, po; assay type: ADME, organism-based; parameters: dose 3 mg/kg, route oral; conditions: in vivo
Procedure, shortened: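 Rats dosed orally at 3 mg/kg; blood sampled via the hepatic portal vein and heart. Estimated clearance derived from in vivo hepatic extraction, taking rat liver blood flow as 85 (mL/min)/kg.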

[17] = Apparent permeability of the compound; assay type: ADME; conditions: not told
Procedure, shortened: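 Artificial membrane permeability: donor holds 10 mM sample in pH 7.05 phosphate buffer with 0.5% hydroxypropylcyclodextrin. Membrane is 1.8% phosphatidylcholine and 1% cholesterol in decane. Donor and acceptor concentrations measured by LCMS after 3 h at room temperature; permeability expressed in nm/s.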

[18] = Volume of distribution at steady state in cynomolgus monkey at 0.25 mg/kg, iv and 1 mg/kg, po; assay type: ADME, organism-based, Macaca fascicularis; conditions: in vivo, read-out: Vdss; procedure, shortened: as §3
[19] = Oral bioavailability in Gottingen minipig at 1 mg/kg; assay type: ADME, organism-based, Sus scrofa; conditions: pig, in vivo; procedure, shortened: as §3
[20] = Intrinsic clearance in cryopreserved minipig hepatocytes assessed per gram of tissue; assay type: ADME, cell-based, Sus scrofa, Liver, Hepatocyte; conditions: pig
Procedure, shortened: (§5)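 Cryopreserved hepatocytes at 70 000 cells/mL; intrinsic clearance expressed per gram of liver; single determination (human also n = 3).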

Rattus norvegicus [21] = assay: Cognitive enhancing effect in Lister Hooded rat assessed as reversal of 24 hrs delay-induced cognitive deficit at 0.1 mg/kg, ip by novel object recognition test
Hepatocyte = assay: Intrinsic clearance in cryopreserved rat hepatocytes assessed per gram of tissue; assay type: ADME, cell-based, Liver; procedure, shortened: as §5
[22] = Half life in Swiss Beagle dog at 0.5 mg/kg, po; assay type: ADME, organism-based, Canis lupus familiaris; parameters: dose 0.5 mg/kg, route oral; conditions: in vivo
[23] = Cmax in rat at 3 mg/kg, po; assay type: ADME, organism-based; parameters: dose 3 mg/kg, route oral; conditions: in vivo
Brain [24] = assay: Drug level in Lister Hooded rat assessed per gram of tissue at 3 mg/kg, ip; assay type: ADME, organism-based; parameters: dose 3 mg/kg, route intraperitoneal; conditions: in vivo; procedure, shortened: as §4
[25] = Oral bioavailability in cynomolgus monkey at 1 mg/kg; assay type: ADME, organism-based, Macaca fascicularis; conditions: in vivo; procedure, shortened: as §3
Glutamate receptor 2 [26] = biological target: T1, Glutamate receptor 2; assay: Allosteric modulation of human recombinant GluA2 receptor flip isoform expressed in HEK293 cells assessed as potentiation of glutamate-induced calcium influx by Fluo-4/FLIPR method relative to cyclothiazide; assay type: cell-based
Procedure, shortened: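 Stable GluA2 flip (unedited) cells seeded to confluence 2-3 days before assay; washed in HEPES buffer (145 NaCl, 5 KCl, 2 CaCl2, 1 MgCl2, 5.5 glucose, pH 7.3), loaded with 2 μM Fluo4-AM 60 min at room temperature. FLIPR dual addition: compound 5 min before 100 μM glutamate; fluorescence rise expressed against maximal cyclothiazide response, fitted pEC50 and Asym max; n ≥ 3.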

[27] = Plasma protein binding in rat at 3 mg/kg, po; assay type: ADME, organism-based; parameters: dose 3 mg/kg, route oral; conditions: read-out: PPB (converted)
[28] = Volume of distribution at steady state in Gottingen minipig at 0.5 mg/kg, iv and 1 mg/kg, po; assay type: ADME, organism-based, Sus scrofa; conditions: pig, in vivo, read-out: Vdss; procedure, shortened: as §3
[29] = biological target: Voltage-gated inwardly rectifying potassium channel KCNH2 (Homo sapiens, UniProt Q12809); assay: Inhibition of human ERG at 10 uM
Procedure, shortened: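 hERG tail current recorded from stably transfected cells, compound at a nominal 10 μM (stated as 3.6 μg/mL).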

Canis familiaris = assay: Hepatic blood flow in Swiss Beagle dog at 0.25 mg/kg, iv and 0.5 mg/kg, po; assay type: ADME, organism-based, Canis lupus familiaris, Liver; conditions: in vivo; procedure, shortened: as §2

T1 sequence (P42262 whole entry, canonical isoform): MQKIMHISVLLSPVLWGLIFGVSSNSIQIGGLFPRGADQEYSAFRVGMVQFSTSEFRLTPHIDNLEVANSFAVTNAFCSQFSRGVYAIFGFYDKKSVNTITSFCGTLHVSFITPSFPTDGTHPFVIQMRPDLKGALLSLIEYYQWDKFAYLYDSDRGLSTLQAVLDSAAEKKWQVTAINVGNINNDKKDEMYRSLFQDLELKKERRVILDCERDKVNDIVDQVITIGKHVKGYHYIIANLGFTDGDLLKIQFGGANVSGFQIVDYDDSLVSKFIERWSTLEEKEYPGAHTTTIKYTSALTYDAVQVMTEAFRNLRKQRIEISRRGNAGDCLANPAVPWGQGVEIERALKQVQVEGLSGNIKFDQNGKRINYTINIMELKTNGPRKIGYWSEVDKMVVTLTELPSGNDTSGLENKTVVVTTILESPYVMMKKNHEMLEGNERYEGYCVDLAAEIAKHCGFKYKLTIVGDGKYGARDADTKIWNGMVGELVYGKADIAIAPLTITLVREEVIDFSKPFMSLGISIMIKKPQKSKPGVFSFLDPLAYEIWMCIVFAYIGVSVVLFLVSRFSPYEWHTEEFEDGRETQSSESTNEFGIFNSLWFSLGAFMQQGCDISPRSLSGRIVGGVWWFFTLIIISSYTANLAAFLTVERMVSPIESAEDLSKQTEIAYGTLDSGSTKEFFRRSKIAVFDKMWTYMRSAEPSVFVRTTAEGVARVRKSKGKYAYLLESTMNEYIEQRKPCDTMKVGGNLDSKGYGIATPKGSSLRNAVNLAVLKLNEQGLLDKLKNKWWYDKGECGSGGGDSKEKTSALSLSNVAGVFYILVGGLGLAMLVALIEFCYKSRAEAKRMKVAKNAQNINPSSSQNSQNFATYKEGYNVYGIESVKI
Glutamate receptor 2 (Rattus norvegicus), sequence (P19491 whole entry, canonical isoform): as the sequence (P42262 whole entry, canonical isoform) above, with M191T, T291A, R764G, A852P counted along it
Voltage-gated inwardly rectifying potassium channel KCNH2, sequence (Q12809 whole entry): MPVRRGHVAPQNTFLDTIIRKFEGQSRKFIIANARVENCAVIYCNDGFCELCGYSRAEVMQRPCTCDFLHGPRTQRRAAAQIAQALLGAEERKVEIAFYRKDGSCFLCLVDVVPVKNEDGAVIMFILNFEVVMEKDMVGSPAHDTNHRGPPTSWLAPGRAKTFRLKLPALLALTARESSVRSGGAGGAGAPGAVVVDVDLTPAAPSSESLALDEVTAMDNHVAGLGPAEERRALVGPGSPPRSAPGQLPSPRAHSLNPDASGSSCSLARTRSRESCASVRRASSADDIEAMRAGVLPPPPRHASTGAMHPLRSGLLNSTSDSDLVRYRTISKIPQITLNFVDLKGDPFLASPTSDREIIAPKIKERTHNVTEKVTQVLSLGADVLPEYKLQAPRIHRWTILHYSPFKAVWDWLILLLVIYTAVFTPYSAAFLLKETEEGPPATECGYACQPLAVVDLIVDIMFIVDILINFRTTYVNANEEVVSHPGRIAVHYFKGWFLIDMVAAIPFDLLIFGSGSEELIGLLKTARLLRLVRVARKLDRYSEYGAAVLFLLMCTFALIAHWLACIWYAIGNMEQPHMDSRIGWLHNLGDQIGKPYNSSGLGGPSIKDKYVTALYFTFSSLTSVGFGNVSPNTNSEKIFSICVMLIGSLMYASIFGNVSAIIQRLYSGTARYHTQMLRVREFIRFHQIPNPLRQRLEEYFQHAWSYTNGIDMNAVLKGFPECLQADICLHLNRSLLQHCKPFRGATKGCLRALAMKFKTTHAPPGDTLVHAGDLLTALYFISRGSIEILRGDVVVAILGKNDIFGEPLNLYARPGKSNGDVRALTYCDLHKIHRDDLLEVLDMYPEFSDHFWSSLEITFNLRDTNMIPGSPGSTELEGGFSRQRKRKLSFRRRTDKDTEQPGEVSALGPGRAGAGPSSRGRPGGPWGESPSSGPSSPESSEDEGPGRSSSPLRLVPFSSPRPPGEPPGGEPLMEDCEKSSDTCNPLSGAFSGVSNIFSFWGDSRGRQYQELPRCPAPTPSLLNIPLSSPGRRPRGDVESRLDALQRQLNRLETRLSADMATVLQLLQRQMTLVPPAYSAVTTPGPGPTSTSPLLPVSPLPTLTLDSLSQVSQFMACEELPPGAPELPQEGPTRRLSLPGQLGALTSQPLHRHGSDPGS

SMILES: O=C(c1ccc(-n2nc(C(F)(F)F)c3c2CCCC3)cc1)N1CCCC1
- Activity [1]: 62%
- Activity (Rattus norvegicus [2]): Active
- half-life [3]: 96 min
- Tmax [4]: 30 min
- Activity [5]: 37%
- half-life [6]: 84 min
- Activity (Glutamate receptor 2 [7]): 21%
- Tmax [8]: 36 min
- Cmax [9]: 245 ng/mL
- Activity (Rattus norvegicus [10]): Active
- Drug uptake (Brain [11]): 4686 ng/g
- Vd [12]: 3.4 L/kg
- Drug uptake (Brain [13]): 97 ng/g
- Cmax [14]: 5 ng/mL
- EC50 (Glutamate receptor 2 [15]): 10 µM
- CL/F [16]: 12 mL/min/kg
- Papp [17]: 41.5 ×10⁻⁶ cm/s
- Vd [18]: 1.6 L/kg
- bioavailability [19]: 13%
- CL [20]: 7 mL/min/g
- Activity (Rattus norvegicus [21]): Active
- CL (Hepatocyte): 2.3 mL/min/g
- half-life [22]: 54 min
- Cmax [23]: 228 ng/mL
- Drug uptake (Brain [24]): 542 ng/g
- bioavailability [25]: 2%
- Activity (Glutamate receptor 2 [26]): 123%
- fraction unbound [27]: 0.01
- Vd [28]: 3.2 L/kg
- inhibition (INH) [29]: Not Active
- QH (Canis familiaris): 100%
